The source of these data is ChEMBL document CHEMBL3797061, “Characterizing the Covalent Targets of a Small Molecule Inhibitor of the Lysine Acetyltransferase P300” (ACS Med Chem Lett, 2016).

Molecules are shown by their SMILES. The source made the active and inactive calls. The rule behind the calls is not given here.

Test [1] has as its target D-3-phosphoglycerate dehydrogenase (Homo sapiens) (UniProt O43175). The experiment in a line: Binding affinity to PHGDH in HEK293 proteomes at 20 uM incubated for 16 hrs by TAMRA biotin-azide dye based LC-MS/MS analysis. Format: cell-based. The gist of the method: (§1)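 HEK-293 proteome labeled with alkyne probe, then enriched and identified by LC–MS/MS. Spectral counts compared with a no-probe control.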

In test [2] the target is Heat shock 70 kDa protein 1A/1B (Homo sapiens) (UniProt P0DMV8+P0DMV9). Put plainly: Binding affinity to HSPA1A/HSPA1B in HEK293 proteomes assessed as spectral count ratio at 20 uM incubated for 16 hrs by TAMRA biotin-azide dye based LC-MS/MS analysis relative to control. Format: protein assay. Put shortly:
as §1

Test [3] concerns the target Tubulin alpha-1C chain (Homo sapiens) (UniProt Q9BQE3). Put plainly: Binding affinity to TUBA1C in HEK293 proteomes assessed as spectral count ratio at 20 uM incubated for 16 hrs by TAMRA biotin-azide dye based LC-MS/MS analysis relative to control. Put shortly:
as §1

For test [4], the target named is Creatine kinase B-type (Homo sapiens) (UniProt P12277). The experiment in a line: Binding affinity to CKB in HEK293 proteomes assessed as spectral count ratio at 20 uM incubated for 16 hrs by TAMRA biotin-azide dye based LC-MS/MS analysis relative to control. Put shortly:
as §1

Test [5] deals with Eukaryotic initiation factor 4A-I (Homo sapiens) (UniProt P60842). Put plainly: Binding affinity to EIF4A1 in HEK293 proteomes assessed as spectral count ratio at 20 uM incubated for 16 hrs by TAMRA biotin-azide dye based LC-MS/MS analysis relative to control. Put shortly: as §1
Test [6] addresses Tubulin alpha-1B chain (Homo sapiens) (UniProt P68363). Put plainly: Binding affinity to TUBA1B in HEK293 proteomes assessed as spectral count ratio at 20 uM incubated for 16 hrs by TAMRA biotin-azide dye based LC-MS/MS analysis relative to control. Put shortly: as §1
Test [7] has as its target Histone acetyltransferase p300 (Homo sapiens, UniProt Q09472). The experiment in a line: Inhibition of recombinant P300 catalytic domain (1284 to 1673 residues) (unknown origin) using FITC- histone H4 peptide (1 to 19 residues) as substrate by electrophoretic mobility shift assay.
Test [8] addresses Elongation factor 1-alpha 1 (Homo sapiens) (UniProt P68104). Put plainly: Binding affinity to EEF1A1 in HEK293 proteomes assessed as spectral count ratio at 20 uM incubated for 16 hrs by TAMRA biotin-azide dye based LC-MS/MS analysis relative to control. Put shortly: as §1
Test [9] concerns the target 60 kDa heat shock protein, mitochondrial (Homo sapiens) (UniProt P10809). Put plainly: Binding affinity to HSPD1 in HEK293 proteomes assessed as spectral count ratio at 20 uM incubated for 16 hrs by TAMRA biotin-azide dye based LC-MS/MS analysis relative to control. Put shortly:
as §1

In test [10] the target is Tubulin beta-5 chain (Homo sapiens) (UniProt P07437). Put plainly: Binding affinity to TUBB in HEK293 proteomes assessed as spectral count ratio at 20 uM incubated for 16 hrs by TAMRA biotin-azide dye based LC-MS/MS analysis relative to control. The gist of the method: as §1
The target in test [11] is Heat shock protein HSP 90-beta (Homo sapiens) (UniProt P08238). The experiment in a line: Binding affinity to HSP90AB1 in HEK293 proteomes assessed as spectral count ratio at 20 uM incubated for 16 hrs by TAMRA biotin-azide dye based LC-MS/MS analysis relative to control. The gist of the method:
as §1

In test [12] the target is Heterogeneous nuclear ribonucleoprotein H (Homo sapiens) (UniProt P31943). The experiment in a line: Binding affinity to HNRNPH1 in HEK293 proteomes at 20 uM incubated for 16 hrs by TAMRA biotin-azide dye based LC-MS/MS analysis. Format: cell-based. Put shortly: as §1
Test [13] addresses Tubulin beta-2A chain (Homo sapiens) (UniProt Q13885). Put plainly: Binding affinity to TUBB2A in HEK293 proteomes assessed as spectral count ratio at 20 uM incubated for 16 hrs by TAMRA biotin-azide dye based LC-MS/MS analysis relative to control. The gist of the method:
as §1

In test [14] the target is Tubulin alpha-8 chain (Homo sapiens) (UniProt Q9NY65). The experiment in a line: Binding affinity to TUBA8 in HEK293 proteomes assessed as spectral count ratio at 20 uM incubated for 16 hrs by TAMRA biotin-azide dye based LC-MS/MS analysis relative to control. Put shortly: as §1
For test [15], the system named is HEK293. Put plainly: Binding affinity to HEK293 proteomes at 1 uM incubated for 16 hrs using TAMRA-azide dye by SDS-PAGE based fluorescence analysis in presence of iodoacetamide. Format: cell-based. As to conditions: Homo sapiens. The gist of the method:
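Proteomes were preincubated with iodoacetamide before alkyne-probe treatment. Probe labeling then proceeded by click conjugation to a fluorescent azide, SDS-PAGE without boiling, and fluorescence imaging to test for cysteine-directed labeling.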

Test [16] deals with HEK293. The experiment in a line: Binding affinity to HEK293 proteomes incubated for 16 hrs using TAMRA-azide dye by SDS-PAGE based fluorescence analysis. Format: cell-based. As to conditions: Homo sapiens. The gist of the method:
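HEK-293 cell lysate was incubated 16 h with alkyne probe (5–50 μM) and then conjugated to a fluorescent azide by Cu-catalysed [3+2] cycloaddition. Reactions were quenched in loading buffer without boiling. Proteins were resolved by SDS-PAGE and covalent labeling was imaged by in-gel fluorescence.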

Test [17] has as its target Actin, cytoplasmic 1 (Homo sapiens) (UniProt P60709). The experiment in a line: Binding affinity to ACTB in HEK293 proteomes assessed as spectral count ratio at 20 uM incubated for 16 hrs by TAMRA biotin-azide dye based LC-MS/MS analysis relative to control. Put shortly:
as §1

In test [18] the test system is HEK293. Put plainly: Binding affinity to HEK293 proteomes assessed as compound-Cysteine adduct formation at 1 uM incubated for 24 hrs by LC-MS/MS analysis. Format: cell-based. As to conditions: Homo sapiens.
The target in test [19] is Pyruvate kinase PKM (Homo sapiens) (UniProt P14618). Put plainly: Binding affinity to PKM in HEK293 proteomes assessed as spectral count ratio at 20 uM incubated for 16 hrs by TAMRA biotin-azide dye based LC-MS/MS analysis relative to control. Put shortly:
as §1

Test [20] concerns the target Alpha-enolase (Homo sapiens) (UniProt P06733). Put plainly: Binding affinity to ENO1 in HEK293 proteomes assessed as spectral count ratio at 20 uM incubated for 16 hrs by TAMRA biotin-azide dye based LC-MS/MS analysis relative to control. Put shortly:
as §1

For test [21], the target named is Tubulin beta-4A chain (Homo sapiens) (UniProt P04350). The experiment in a line: Binding affinity to TUBB4A in HEK293 proteomes assessed as spectral count ratio at 20 uM incubated for 16 hrs by TAMRA biotin-azide dye based LC-MS/MS analysis relative to control. The gist of the method:
as §1

The target in test [22] is Tubulin alpha-1A chain (Homo sapiens) (UniProt Q71U36). Put plainly: Binding affinity to TUBA1A in HEK293 proteomes assessed as spectral count ratio at 20 uM incubated for 16 hrs by TAMRA biotin-azide dye based LC-MS/MS analysis relative to control. Put shortly:
as §1

The target of another test is Tubulin (Sus scrofa) (UniProt P02554+P02550). The experiment in a line: Inhibition of porcine brain tubulin polymerization assessed as decrease in rate of microtubule formation incubated up to 1 hr by fluorescence analysis. The gist of the method:
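Porcine tubulin was preincubated with compound and polymerization was then followed by a fluorescence assay. Read-outs were the rate of microtubule formation and final polymer mass. CaCl2 served as the positive control for inhibition.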

Sequence of Tubulin alpha-8 chain (Homo sapiens) (Q9NY65 whole entry): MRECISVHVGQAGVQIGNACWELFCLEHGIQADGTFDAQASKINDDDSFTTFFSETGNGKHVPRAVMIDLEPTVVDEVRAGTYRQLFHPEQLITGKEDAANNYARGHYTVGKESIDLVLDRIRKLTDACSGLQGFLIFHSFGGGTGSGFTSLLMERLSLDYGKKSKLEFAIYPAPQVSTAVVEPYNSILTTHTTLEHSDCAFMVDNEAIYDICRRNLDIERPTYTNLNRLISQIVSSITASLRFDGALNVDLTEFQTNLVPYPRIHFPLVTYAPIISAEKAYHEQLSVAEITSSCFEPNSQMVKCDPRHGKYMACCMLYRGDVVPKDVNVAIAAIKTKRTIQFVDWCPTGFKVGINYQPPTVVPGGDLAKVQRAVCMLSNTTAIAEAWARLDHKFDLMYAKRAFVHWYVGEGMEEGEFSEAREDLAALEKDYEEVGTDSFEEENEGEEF
Sequence of Heterogeneous nuclear ribonucleoprotein H (Homo sapiens) (P31943 whole entry): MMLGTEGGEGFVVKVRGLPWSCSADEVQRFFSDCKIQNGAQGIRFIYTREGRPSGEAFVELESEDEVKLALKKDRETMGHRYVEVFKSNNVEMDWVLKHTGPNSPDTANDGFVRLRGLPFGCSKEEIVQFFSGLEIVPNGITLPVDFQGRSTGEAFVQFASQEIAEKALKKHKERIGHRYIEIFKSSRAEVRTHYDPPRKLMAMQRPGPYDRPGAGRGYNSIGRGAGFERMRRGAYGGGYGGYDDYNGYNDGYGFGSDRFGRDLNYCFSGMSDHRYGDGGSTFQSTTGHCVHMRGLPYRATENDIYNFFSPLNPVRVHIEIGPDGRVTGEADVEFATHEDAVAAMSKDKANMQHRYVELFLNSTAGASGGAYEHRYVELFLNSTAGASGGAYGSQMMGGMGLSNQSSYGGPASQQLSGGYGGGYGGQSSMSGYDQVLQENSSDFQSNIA
Sequence of Tubulin (Sus scrofa) (P02550 whole entry, looked up): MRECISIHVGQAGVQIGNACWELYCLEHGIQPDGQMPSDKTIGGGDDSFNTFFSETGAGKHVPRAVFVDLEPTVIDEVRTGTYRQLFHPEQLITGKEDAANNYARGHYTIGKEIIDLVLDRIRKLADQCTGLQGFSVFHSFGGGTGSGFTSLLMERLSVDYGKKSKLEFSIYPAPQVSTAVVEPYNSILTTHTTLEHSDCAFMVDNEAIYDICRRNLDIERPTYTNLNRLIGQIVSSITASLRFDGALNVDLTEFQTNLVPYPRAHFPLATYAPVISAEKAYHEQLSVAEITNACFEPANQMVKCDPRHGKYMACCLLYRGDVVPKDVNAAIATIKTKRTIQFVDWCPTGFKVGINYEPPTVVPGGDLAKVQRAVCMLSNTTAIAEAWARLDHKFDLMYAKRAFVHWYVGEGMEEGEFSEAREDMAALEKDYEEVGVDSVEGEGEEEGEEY
Sequence of Tubulin (Sus scrofa) (P02554 whole entry, looked up): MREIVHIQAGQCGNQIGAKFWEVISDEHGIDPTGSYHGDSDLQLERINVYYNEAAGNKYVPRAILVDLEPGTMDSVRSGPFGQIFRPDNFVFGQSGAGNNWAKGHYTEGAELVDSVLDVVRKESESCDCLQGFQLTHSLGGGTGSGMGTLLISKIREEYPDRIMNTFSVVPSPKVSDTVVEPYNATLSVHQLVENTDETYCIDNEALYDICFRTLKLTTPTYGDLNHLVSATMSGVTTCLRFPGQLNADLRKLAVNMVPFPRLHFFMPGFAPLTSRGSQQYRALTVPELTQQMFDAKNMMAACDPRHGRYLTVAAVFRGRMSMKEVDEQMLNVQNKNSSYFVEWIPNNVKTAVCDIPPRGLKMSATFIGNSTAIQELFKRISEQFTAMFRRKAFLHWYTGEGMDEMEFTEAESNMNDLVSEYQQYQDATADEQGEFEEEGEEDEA
Sequence of Creatine kinase B-type (Homo sapiens) (P12277 whole entry): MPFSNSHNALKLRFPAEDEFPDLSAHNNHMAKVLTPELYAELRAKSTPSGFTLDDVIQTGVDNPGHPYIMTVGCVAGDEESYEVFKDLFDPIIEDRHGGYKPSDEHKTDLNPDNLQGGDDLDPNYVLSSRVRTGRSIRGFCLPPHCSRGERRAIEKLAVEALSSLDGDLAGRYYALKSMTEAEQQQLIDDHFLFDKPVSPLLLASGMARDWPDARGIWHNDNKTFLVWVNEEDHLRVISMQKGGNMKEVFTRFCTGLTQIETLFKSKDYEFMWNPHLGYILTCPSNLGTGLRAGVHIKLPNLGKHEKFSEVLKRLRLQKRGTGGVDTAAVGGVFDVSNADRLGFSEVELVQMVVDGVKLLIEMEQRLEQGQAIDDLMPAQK
Sequence of Tubulin alpha-1A chain (Homo sapiens) (Q71U36 whole entry, looked up): as the sequence (P02550 whole entry, looked up) above, with S136L, A265I, E358Q counted along it
Sequence of Heat shock 70 kDa protein 1A/1B (Homo sapiens) (P0DMV8 whole entry, looked up): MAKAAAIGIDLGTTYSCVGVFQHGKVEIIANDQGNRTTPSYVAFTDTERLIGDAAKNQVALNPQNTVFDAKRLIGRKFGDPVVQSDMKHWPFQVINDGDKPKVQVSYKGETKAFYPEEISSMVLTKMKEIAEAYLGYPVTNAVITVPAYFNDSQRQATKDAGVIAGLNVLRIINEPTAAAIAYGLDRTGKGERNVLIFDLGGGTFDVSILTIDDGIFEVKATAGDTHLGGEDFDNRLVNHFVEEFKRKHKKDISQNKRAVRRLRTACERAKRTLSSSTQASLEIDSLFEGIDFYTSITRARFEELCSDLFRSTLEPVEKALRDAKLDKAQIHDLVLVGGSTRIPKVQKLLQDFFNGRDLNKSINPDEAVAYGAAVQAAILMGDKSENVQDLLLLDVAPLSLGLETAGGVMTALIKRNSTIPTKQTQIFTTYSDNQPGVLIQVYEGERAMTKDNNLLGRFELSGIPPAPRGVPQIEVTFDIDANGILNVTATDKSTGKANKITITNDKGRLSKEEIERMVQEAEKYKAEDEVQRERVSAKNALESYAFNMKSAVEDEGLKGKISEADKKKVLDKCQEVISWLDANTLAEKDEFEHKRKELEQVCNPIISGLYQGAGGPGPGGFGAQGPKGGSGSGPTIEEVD
Sequence of Heat shock 70 kDa protein 1A/1B (Homo sapiens) (P0DMV9 whole entry, looked up): as the sequence (P0DMV8 whole entry, looked up) above
Sequence of Eukaryotic initiation factor 4A-I (Homo sapiens) (P60842 whole entry): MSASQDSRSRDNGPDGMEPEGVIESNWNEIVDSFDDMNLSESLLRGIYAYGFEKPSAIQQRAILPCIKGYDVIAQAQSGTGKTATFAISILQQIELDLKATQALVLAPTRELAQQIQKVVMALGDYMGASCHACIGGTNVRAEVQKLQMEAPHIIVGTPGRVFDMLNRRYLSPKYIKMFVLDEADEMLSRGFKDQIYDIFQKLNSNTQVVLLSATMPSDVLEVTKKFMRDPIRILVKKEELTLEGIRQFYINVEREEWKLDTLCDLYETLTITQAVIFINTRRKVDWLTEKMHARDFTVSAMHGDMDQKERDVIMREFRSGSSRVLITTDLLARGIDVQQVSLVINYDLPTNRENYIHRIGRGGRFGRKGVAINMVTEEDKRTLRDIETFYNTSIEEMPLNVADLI
Sequence of Elongation factor 1-alpha 1 (Homo sapiens) (P68104 whole entry): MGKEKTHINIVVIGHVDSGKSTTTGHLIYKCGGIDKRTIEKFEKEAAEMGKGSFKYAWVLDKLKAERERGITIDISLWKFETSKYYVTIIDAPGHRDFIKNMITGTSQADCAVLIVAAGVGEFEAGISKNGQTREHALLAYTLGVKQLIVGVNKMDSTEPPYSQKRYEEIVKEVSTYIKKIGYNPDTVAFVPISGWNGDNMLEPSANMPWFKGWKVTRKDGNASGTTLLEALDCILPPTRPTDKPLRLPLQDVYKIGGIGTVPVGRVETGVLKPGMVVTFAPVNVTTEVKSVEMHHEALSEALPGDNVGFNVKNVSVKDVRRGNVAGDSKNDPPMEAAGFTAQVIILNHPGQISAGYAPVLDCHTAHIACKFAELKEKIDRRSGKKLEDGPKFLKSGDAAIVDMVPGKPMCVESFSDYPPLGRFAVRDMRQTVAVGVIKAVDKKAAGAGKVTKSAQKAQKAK
Sequence of Tubulin beta-5 chain (Homo sapiens) (P07437 whole entry): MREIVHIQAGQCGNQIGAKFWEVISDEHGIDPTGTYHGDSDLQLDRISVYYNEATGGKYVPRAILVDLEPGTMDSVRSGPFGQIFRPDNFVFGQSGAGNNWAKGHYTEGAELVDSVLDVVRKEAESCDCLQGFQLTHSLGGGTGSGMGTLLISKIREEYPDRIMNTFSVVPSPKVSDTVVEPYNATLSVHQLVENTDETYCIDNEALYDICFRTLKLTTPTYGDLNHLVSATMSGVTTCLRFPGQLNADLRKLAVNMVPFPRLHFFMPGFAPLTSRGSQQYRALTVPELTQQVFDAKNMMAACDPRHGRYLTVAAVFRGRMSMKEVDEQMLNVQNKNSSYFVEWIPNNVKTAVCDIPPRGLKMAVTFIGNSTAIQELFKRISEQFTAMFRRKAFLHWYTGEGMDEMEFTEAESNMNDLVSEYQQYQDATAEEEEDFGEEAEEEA
Sequence of Tubulin beta-2A chain (Homo sapiens) (Q13885 whole entry): as the sequence (P02554 whole entry, looked up) above, with V170M, C201S, A296S, V316I, G440E, E441G counted along it
Sequence of Tubulin alpha-1B chain (Homo sapiens) (P68363 whole entry, looked up, the tested form may be a part): as the sequence (P02550 whole entry, looked up) above, with S136L, G232S, A265I, T340S, E358Q counted along it

In the case of `C#CCNC(=O)c1ccc(N2N=C(C)/C(=C/c3ccc(-c4cc(C)c(C)cc4[N+](=O)[O-])o3)C2=O)cc1`, the outcome (in test [1]; in [12]; with HEK293 [18]) was Active. The fold change (FC) in test [2] stood at 8; in [3], 25; in [4] it was 9; in [5], 17; in [6], 25; in test [8], 12. In addition, the fold change (FC) was found to be 24 in test [9]; 36 in [10]; 16 in test [11]; 25 in [13]; 64 in test [14]; 4 in test [17]. The fold change (FC) in [19] amounted to 16; in [20], 7; in test [21], 19; in test [22], 25. Also, the IC50 in [7] was found to be 14.1 µM. Besides, in the test on HEK293 [15], the result was inactive. In addition, the Activity result in the test on HEK293 [16] is “Dose-dependent effect”.

For the compound `CC1=NN(c2ccc(C(=O)O)cc2)C(=O)/C1=C\c1ccc(-c2cc(C)c(C)cc2[N+](=O)[O-])o1`, the inhibition result at Tubulin (Sus scrofa) was “Dose-dependent effect”.
